Assay results pooled from the literature.
Cell line: MV4-11
Effect on: cell growth or viability

| Structure (SMILES) | technique | time | measurement | value |
| --- | --- | --- | --- | --- |
| N[C@H]1CC[C@H](N[C@@H]2C[C@H]2c2ccccc2)CC1 | resazurin | 96 h | EC50 | 0.1 nM |
| c1cc(Nc2nccc(NC3CCCCC3)n2)cc(-c2cnccn2)c1 | ATP luminescence | 72 h | EC50 | 53 nM |
| Cn1cc(-c2cc(N3CCCCS3(=O)=O)ccc2Oc2ccc(F)cc2F)c2c(F)c[nH]c2c1=O | CCK-8 | 72 h | GI50 | 3.5 nM |
| N[C@@H](CC(=O)N1CCN(C(c2ccc(F)cc2)c2ccc(F)cc2)CC1)C(=O)N1Cc2ccccc2C1 | ATP luminescence | 24 h | IC50 | 1480 nM |
| COc1ccc(-c2c(-c3ccc(C#N)c(F)c3)nc(N3CCC(N)CC3)n(C)c2=O)cc1F | resazurin | 96 h | EC50 | 2.9 nM |
| Cc1ncsc1-c1ccc(CNC(=O)[C@@H]2C[C@H](O)CN2C(=O)[C@@H](NC(=O)C2(F)CC2)C(C)(C)C)c(OCCc2ccc(CN3CCN(c4cc(-c5ccccc5O)nnc4N)CC3)cc2)c1 | ATP luminescence | 7 days | IC50 | 1700 nM |
| Nc1nc(Nc2ccc3c(c2)CC[C@@H](N2CCCC2)CC3)nn1-c1cc2c(nn1)-c1ccccc1CCC2 | trypan blue | 72 h | IC50 | 247 nM |
| O=C(O)c1ccc(CN2CCC(CN[C@@H]3C[C@H]3c3ccccc3)CC2)cc1 | resazurin | 96 h | EC50 | 39.6 nM |
| COC(=O)[C@H](C)Nc1ccnc(Nc2cccc(-c3cccnc3)c2)n1 | ATP luminescence | 72 h | EC50 | > 8000 nM |
| Nc1ncc(-c2cnn(C3CCNCC3)c2)cc1-c1nnc(CC2CC2)o1 | trypan blue | 72 h | IC50 | 157 nM |
| CC(C)Nc1ccnc(Nc2cccc(-c3ccccn3)c2)n1 | ATP luminescence | 72 h | EC50 | 4820 nM |
| COc1cc(Nc2nccc(-c3cnn4nc(OC)ccc34)n2)cc(C(F)(F)F)c1 | ATP luminescence | – | IC50 | 48 nM |
| CC(C)Nc1ccnc(Nc2ccc(C(N)=O)cc2)n1 | ATP luminescence | 72 h | EC50 | 2530 nM |
| C/C(=N\NC(=O)c1cccc(S(=O)(=O)N2CCN(C)CC2)c1)c1cc(Cl)ccc1O | resazurin | 96 h | EC50 | 886 nM |
| c1cc(Nc2nccc(NC3CCCCC3)n2)cc(-c2ncco2)c1 | ATP luminescence | 72 h | EC50 | 511 nM |
| CC(C)[C@H](N)C(=O)N1CCC[C@H]1B(O)O | ATP luminescence | 5 days | IC50 | 130 nM |
